# The source made the active and inactive calls. No cut-off for these calls is given here.
# Legend:
# Canis familiaris [1] = assay: The changes in canine renal function that were monitored over the 2-h interval following 146 umol/kg intravenous administration.; format: functional, Canis lupus familiaris
# In short: (§1)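 Dogs received the maleimide into the jugular vein at 73.0 or 146 µmol/kg over 10 min, dissolved in 0.9% saline with an equivalent amount of NaHCO3. Urine was collected in 10-min periods for 2 h. Read-outs were urine flow, urinary pH, GFR (inulin clearance), and Na, K (flame photometry) and Cl excretion. Each value is the change from the immediately preceding pretreatment period, analysed by Dunnett's test.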
# Canis familiaris [2] = assay: The changes in canine renal function that were monitored over the 2-h interval following 20 umol/kg renal arterial administration; no change; format: functional, organism-based; details: Canis lupus familiaris
# [3] = Half life period with L-Lys; activity expressed in terms of rx, no rx means no reaction; format: ADME
# [4] = Half life period with Glutathione (GSH); activity expressed in terms of rx, no rx means no reaction; format: ADME
# Canis familiaris [5] = assay: The changes in canine renal function that were monitored over the 2-h interval following 20 umol/kg renal arterial administration; NC=no change; format: functional, organism-based; details: Canis lupus familiaris
# Canis familiaris [6] = assay: The changes in canine renal function that were monitored over the 2-h interval following 73 umol/kg intravenous administration.; format: functional, Canis lupus familiaris; in short: as §1
SMILES,Change (Canis familiaris [2]),other results
CC1=CC(=O)N(c2ccc(C(=O)O)cc2C)C1=O,inactive,Change (Canis familiaris [1]): 5
CC1=C(C)C(=O)N(c2ccc(C(=O)NCC(=O)O)cc2)C1=O,inactive,T1/2 [3]: No RX; T1/2 [4]: No RX
O=C(O)c1ccc(N2C(=O)C=CC2=O)cc1,inactive,
CC1=CC(=O)N(c2ccc(C(=O)NCC(=O)O)cc2)C1=O,inactive,
CC1=CC(=O)N(c2ccc(C(=O)O)cc2)C1=O,inactive,
O=C(O)CNC(=O)c1ccc(N2C(=O)C=CC2=O)cc1,,Change (Canis familiaris [5]): inactive; Change (Canis familiaris [6]): ~-5
CC1=C(C)C(=O)N(c2ccc(C(=O)O)cc2)C1=O,inactive,
